Measured values as given in ChEMBL document CHEMBL1140929, “Synthesis and evaluation of 18F-labeled 2-phenylbenzothiazoles as positron emission tomography imaging agents for amyloid plaques in Alzheimer's disease” (J Med Chem, 2009).

Legend:
[1] = Biodistribution in NMRI mouse urine at 3.7 MBq/mL, iv after 2 mins by gamma counting; type: ADME, organism-based; details: in vivo
Outline: (§1)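 Male NMRI mice (30-40 g) anaesthetised with 0.1 mL ip Hypnorm (fentanyl citrate 63 µg/mL, fluanisone 2 mg/mL). Each received 0.1 mL of HPLC-purified 18F tracer, diluted in 0.9% NaCl to 3.7 MBq/mL (ethanol ≤10%, THF ≤0.02%), via tail vein. Killed by decapitation at 2 or 60 min; blood and organs weighed and γ-counted. Background-corrected, expressed as %ID or %ID/g.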

Lung [2] = assay: Biodistribution in NMRI mouse lung assessed per gram of tissue at 3.7 MBq/mL, iv after 2 mins by gamma counting; type: ADME, organism-based; details: in vivo; outline: as §1
Blood [3] = assay: Biodistribution in NMRI mouse blood at 3.7 MBq/mL, iv after 60 mins by gamma counting; type: ADME, organism-based; details: in vivo, 1 h; outline: as §1
Stomach [4] = assay: Biodistribution in NMRI mouse stomach at 3.7 MBq/mL, iv after 60 mins by gamma counting; type: ADME, organism-based; details: in vivo, 1 h; outline: as §1
[5] = Biodistribution in NMRI mouse cerebrum at 3.7 MBq/mL, iv after 60 mins by gamma counting; type: ADME, organism-based; details: in vivo, 1 h; outline: as §1
[6] = Biodistribution in NMRI mouse cerebrum at 3.7 MBq/mL, iv after 2 mins by gamma counting; type: ADME, organism-based; details: in vivo; outline: as §1
Blood [7] = assay: Biodistribution in NMRI mouse blood assessed per gram of tissue at 3.7 MBq/mL, iv after 2 mins by gamma counting; type: ADME, organism-based; details: in vivo; outline: as §1
Liver [8] = assay: Biodistribution in NMRI mouse liver assessed per gram of tissue at 3.7 MBq/mL, iv after 2 mins by gamma counting; type: ADME, organism-based; details: in vivo; outline: as §1
Liver [9] = assay: Biodistribution in NMRI mouse liver at 3.7 MBq/mL, iv after 60 mins by gamma counting; type: ADME, organism-based; details: in vivo, 1 h; outline: as §1
Kidney [10] = assay: Biodistribution in NMRI mouse kidney assessed per gram of tissue at 3.7 MBq/mL, iv after 2 mins by gamma counting; type: ADME, organism-based; details: in vivo; outline: as §1
Liver [11] = assay: Biodistribution in NMRI mouse liver assessed per gram of tissue at 3.7 MBq/mL, iv after 60 mins by gamma counting; type: ADME, organism-based; details: in vivo, 1 h; outline: as §1
Kidney [12] = assay: Biodistribution in NMRI mouse kidney assessed per gram of tissue at 3.7 MBq/mL, iv after 60 mins by gamma counting; type: ADME, organism-based; details: in vivo, 1 h; outline: as §1
[13] = Biodistribution in NMRI mouse spleen/pancreas at 3.7 MBq/mL, iv after 60 mins by gamma counting; type: ADME, organism-based; details: in vivo, 1 h; outline: as §1
[14] = Biodistribution in NMRI mouse spleen/pancreas assessed per gram of tissue at 3.7 MBq/mL, iv after 60 mins by gamma counting; type: ADME, organism-based; details: in vivo, 1 h; outline: as §1
[15] = Biodistribution in NMRI mouse cerebrum assessed per gram of tissue at 3.7 MBq/mL, iv after 2 mins by gamma counting; type: ADME, organism-based; details: in vivo; outline: as §1
Heart [16] = assay: Biodistribution in NMRI mouse heart assessed per gram of tissue at 3.7 MBq/mL, iv after 2 mins by gamma counting; type: ADME, organism-based; details: in vivo; outline: as §1
Cerebellum [17] = assay: Biodistribution in NMRI mouse cerebellum at 3.7 MBq/mL, iv after 60 mins by gamma counting; type: ADME, organism-based; details: in vivo, 1 h; outline: as §1
Lung [18] = assay: Biodistribution in NMRI mouse lung at 3.7 MBq/mL, iv after 60 mins by gamma counting; type: ADME, organism-based; details: in vivo, 1 h; outline: as §1
Heart [19] = assay: Biodistribution in NMRI mouse heart at 3.7 MBq/mL, iv after 60 mins by gamma counting; type: ADME, organism-based; details: in vivo, 1 h; outline: as §1
Blood [20] = assay: Biodistribution in NMRI mouse blood at 3.7 MBq/mL, iv after 2 mins by gamma counting; type: ADME, organism-based; details: in vivo; outline: as §1
[21] = Biodistribution in NMRI mouse cerebrum assessed per gram of tissue at 3.7 MBq/mL, iv after 60 mins by gamma counting; type: ADME, organism-based; details: in vivo, 1 h; outline: as §1
Lung [22] = assay: Biodistribution in NMRI mouse lung assessed per gram of tissue at 3.7 MBq/mL, iv after 60 mins by gamma counting; type: ADME, organism-based; details: in vivo, 1 h; outline: as §1
Cerebellum [23] = assay: Biodistribution in NMRI mouse cerebellum assessed per gram of tissue at 3.7 MBq/mL, iv after 2 mins by gamma counting; type: ADME, organism-based; details: in vivo; outline: as §1
Intestine [24] = assay: Biodistribution in NMRI mouse intestine at 3.7 MBq/mL, iv after 60 mins by gamma counting; type: ADME, organism-based; details: in vivo, 1 h; outline: as §1
Heart [25] = assay: Biodistribution in NMRI mouse heart assessed per gram of tissue at 3.7 MBq/mL, iv after 60 mins by gamma counting; type: ADME, organism-based; details: in vivo, 1 h; outline: as §1
Cerebellum [26] = assay: Biodistribution in NMRI mouse cerebellum at 3.7 MBq/mL, iv after 2 mins by gamma counting; type: ADME, organism-based; details: in vivo; outline: as §1
Kidney [27] = assay: Biodistribution in NMRI mouse kidney at 3.7 MBq/mL, iv after 2 mins by gamma counting; type: ADME, organism-based; details: in vivo; outline: as §1
Heart [28] = assay: Biodistribution in NMRI mouse heart at 3.7 MBq/mL, iv after 2 mins by gamma counting; type: ADME, organism-based; details: in vivo; outline: as §1
[29] = Biodistribution in NMRI mouse spleen/pancreas at 3.7 MBq/mL, iv after 2 mins by gamma counting; type: ADME, organism-based; details: in vivo; outline: as §1
[30] = Biodistribution in NMRI mouse urine at 3.7 MBq/mL, iv after 60 mins by gamma counting; type: ADME, organism-based; details: in vivo, 1 h; outline: as §1
[31] = Biodistribution in NMRI mouse spleen/pancreas assessed per gram of tissue at 3.7 MBq/mL, iv after 2 mins by gamma counting; type: ADME, organism-based; details: in vivo; outline: as §1
Cerebellum [32] = assay: Biodistribution in NMRI mouse cerebellum assessed per gram of tissue at 3.7 MBq/mL, iv after 60 mins by gamma counting; type: ADME, organism-based; details: in vivo, 1 h; outline: as §1
Liver [33] = assay: Biodistribution in NMRI mouse liver at 3.7 MBq/mL, iv after 2 mins by gamma counting; type: ADME, organism-based; details: in vivo; outline: as §1
Kidney [34] = assay: Biodistribution in NMRI mouse kidney at 3.7 MBq/mL, iv after 60 mins by gamma counting; type: ADME, organism-based; details: in vivo, 1 h; outline: as §1
Blood [35] = assay: Biodistribution in NMRI mouse blood assessed per gram of tissue at 3.7 MBq/mL, iv after 60 mins by gamma counting; type: ADME, organism-based; details: in vivo, 1 h; outline: as §1
Intestine [36] = assay: Biodistribution in NMRI mouse intestine at 3.7 MBq/mL, iv after 2 mins by gamma counting; type: ADME, organism-based; details: in vivo; outline: as §1
Stomach [37] = assay: Biodistribution in NMRI mouse stomach at 3.7 MBq/mL, iv after 2 mins by gamma counting; type: ADME, organism-based; details: in vivo; outline: as §1
[38] = target: Amyloid-beta precursor protein (Homo sapiens, UniProt P05067); assay: Displacement of [125I]IMPY from beta-amyloid plaques in Alzheimer's disease patient brain homogenate; type: tissue-based
Lung [39] = assay: Biodistribution in NMRI mouse lung at 3.7 MBq/mL, iv after 2 mins by gamma counting; type: ADME, organism-based; details: in vivo

Sequence of Amyloid-beta precursor protein (P05067 whole entry): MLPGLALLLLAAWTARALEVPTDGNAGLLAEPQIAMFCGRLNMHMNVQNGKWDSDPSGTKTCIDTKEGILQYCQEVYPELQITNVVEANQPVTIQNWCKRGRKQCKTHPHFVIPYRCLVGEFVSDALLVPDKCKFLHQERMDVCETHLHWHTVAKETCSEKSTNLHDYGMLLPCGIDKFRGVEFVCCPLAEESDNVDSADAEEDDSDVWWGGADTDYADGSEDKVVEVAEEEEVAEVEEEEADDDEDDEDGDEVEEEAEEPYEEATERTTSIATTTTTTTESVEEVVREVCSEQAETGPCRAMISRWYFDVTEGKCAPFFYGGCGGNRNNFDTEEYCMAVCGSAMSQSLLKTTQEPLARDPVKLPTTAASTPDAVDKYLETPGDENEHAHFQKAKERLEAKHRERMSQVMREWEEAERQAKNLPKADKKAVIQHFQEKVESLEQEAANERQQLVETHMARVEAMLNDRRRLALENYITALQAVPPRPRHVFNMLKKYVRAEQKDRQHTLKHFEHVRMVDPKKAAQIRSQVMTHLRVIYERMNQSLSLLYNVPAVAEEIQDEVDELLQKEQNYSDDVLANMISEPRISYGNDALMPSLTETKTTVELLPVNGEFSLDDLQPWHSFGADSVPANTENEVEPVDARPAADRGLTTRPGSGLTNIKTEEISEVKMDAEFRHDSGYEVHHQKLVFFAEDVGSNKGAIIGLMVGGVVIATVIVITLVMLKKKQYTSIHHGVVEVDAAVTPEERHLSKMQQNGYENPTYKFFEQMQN

COc1ccc2nc(-c3ccc([18F])cc3)sc2c1
Drug uptake [1]: 0.2 %ID
Drug uptake (Lung [2]): 9.9 % ID/g
Drug uptake (Blood [3]): 4.4 %ID
Drug uptake (Stomach [4]): 1.2 %ID
Drug uptake [5]: 0.13 %ID
Drug uptake [6]: 1.57 %ID
Drug uptake (Blood [7]): 2 % ID/g
Drug uptake (Liver [8]): 9.9 % ID/g
Drug uptake (Liver [9]): 13.6 %ID
Drug uptake (Kidney [10]): 13.9 % ID/g
Drug uptake (Liver [11]): 6.7 % ID/g
Drug uptake (Kidney [12]): 14.2 % ID/g
Drug uptake [13]: 0.2 %ID
Drug uptake [14]: 0.4 % ID/g
Drug uptake [15]: 5.1 % ID/g
Drug uptake (Heart [16]): 3.9 % ID/g
Drug uptake (Cerebellum [17]): 0.07 %ID
Drug uptake (Lung [18]): 0.6 %ID
Drug uptake (Heart [19]): 0.1 %ID
Drug uptake (Blood [20]): 4.9 %ID
Drug uptake [21]: 0.43 % ID/g
Drug uptake (Lung [22]): 2.1 % ID/g
Drug uptake (Cerebellum [23]): 5.12 % ID/g
Drug uptake (Intestine [24]): 34.3 %ID
Drug uptake (Heart [25]): 0.6 % ID/g
Drug uptake (Cerebellum [26]): 0.56 %ID
Drug uptake (Kidney [27]): 8.6 %ID
Drug uptake (Heart [28]): 0.8 %ID
Drug uptake [29]: 1.3 %ID
Drug uptake [30]: 16.9 %ID
Drug uptake [31]: 4.1 % ID/g
Drug uptake (Cerebellum [32]): 0.68 % ID/g
Drug uptake (Liver [33]): 19.9 %ID
Drug uptake (Kidney [34]): 9.4 %ID
Drug uptake (Blood [35]): 1.7 % ID/g
Drug uptake (Intestine [36]): 8.4 %ID
Drug uptake (Stomach [37]): 1.1 %ID

Oc1cc(O)c2sc(-c3ccc(F)cc3)nc2c1
Ki [38]: 776 nM

[11CH3]Nc1ccc(-c2nc3ccc(O)cc3s2)cc1 [PITTSBURGH COMPOUND B]
Drug uptake [1]: 0.2 %ID
Drug uptake (Lung [2]): 3.6 % ID/g
Drug uptake (Blood [3]): 2.7 %ID
Drug uptake (Stomach [4]): 0.3 %ID
Drug uptake [5]: 0.18 %ID
Drug uptake [6]: 1.08 %ID
Drug uptake (Blood [7]): 3.1 % ID/g
Drug uptake (Liver [8]): 7.9 % ID/g
Drug uptake (Liver [9]): 9.8 %ID
Drug uptake (Kidney [10]): 19.9 % ID/g
Drug uptake (Liver [11]): 5 % ID/g
Drug uptake (Kidney [12]): 9.1 % ID/g
Drug uptake [13]: 0.1 %ID
Drug uptake [14]: 0.7 % ID/g
Drug uptake [15]: 3.6 % ID/g
Drug uptake (Heart [16]): 4.2 % ID/g
Drug uptake (Cerebellum [17]): 0.03 %ID
Drug uptake (Lung [18]): 0.3 %ID
Drug uptake (Heart [19]): 0.3 %ID
Drug uptake (Blood [20]): 7.9 %ID
Drug uptake [21]: 0.6 % ID/g
Drug uptake (Lung [22]): 1.3 % ID/g
Drug uptake (Cerebellum [23]): 1.6 % ID/g
Drug uptake (Intestine [24]): 42.5 %ID
Drug uptake (Heart [25]): 2.1 % ID/g
Drug uptake (Cerebellum [26]): 0.17 %ID
Drug uptake (Kidney [27]): 10.3 %ID
Drug uptake (Heart [28]): 0.6 %ID
Drug uptake [29]: 0.6 %ID
Drug uptake [30]: 24.4 %ID
Drug uptake (Lung [39]): 0.9 %ID
Drug uptake [31]: 4.7 % ID/g
Drug uptake (Cerebellum [32]): 0.31 % ID/g
Drug uptake (Liver [33]): 15.6 %ID
Drug uptake (Kidney [34]): 4.8 %ID
Drug uptake (Blood [35]): 1.1 % ID/g
Drug uptake (Intestine [36]): 12 %ID
Drug uptake (Stomach [37]): 1.1 %ID
